# Results from PubChem BioAssay AID743238 (Broad Institute, 2013).
# Several values for one entry are separate records, joined by “and”; a condition that tells them apart may be missing. Equal entries are not always repeated. In all, about 360,000 compounds went through this assay and about 200 (0.056%) were called active. The entries come from a sample that favours actives as a whole. Unmarked numbers belong to inactive results.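 The calls were made as follows: active = mean normalized replicate activation at least 10% and every replicate at or above 10%; inconclusive = only one of the two criteria met; inactive = mean below 10% and not all replicates reach 10%.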
# Assay: Xi reactivation inducers in mouse fibroblasts – imaging, XiGFP fibroblasts, GFP high-content imaging, set 2, primary screen (AID 743238);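 also: 0% = median of on-plate neutral control wells and 100% = ellipticine 6 µM median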
# Conditions: % GFP-positive cells imaging, 3 d, at 7.58 µM, stronger effect = higher value, cells co-treated with 5-aza-dC sensitizer, scaled so ellipticine positive control = 100%
# Procedure, shortened: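 System: 68-5-11 XiGFP fibroblast line | Buffer or medium: DMEM containing 5-aza-dC | Compound: Single point | Times: Compounds 3 days, fix/stain 15 min at room temperature | Benchmarks: Positive control ellipticine, 6 µM final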
row,SMILES,activation
1,O=C(C[C@@H]1CC[C@H]2[C@@H](COC[C@@H](O)CN2S(=O)(=O)c2cccc(F)c2)O1)NCCCN1CCOCC1,-0.0535%
2,O=C(Nc1cccc(C(=O)O)c1)/C(=C\c1ccccc1)NC(=O)c1ccc(Br)o1,97.3% (active)
3,C/C=C/c1ccc([C@@H]2[C@H](CO)N(CC3CCOCC3)C23CN(S(=O)(=O)CC)C3)cc1,0.064%
4,CC(C)C#Cc1cnc2c(c1)C(=O)N([C@@H](C)CO)C[C@@H](C)[C@H](CN(C)C(=O)CCN1CCCCC1)O2,0.409%
5,CC(C)NC(=O)N(C)C[C@@H]1Oc2c(cccc2N(C)C)C(=O)N([C@H](C)CO)C[C@@H]1C,0.155%
6,COc1ccc(N2C(=O)C3CCCN3C2c2cccc(OC)c2)cc1 (stereo not drawn),12.3% (active)
7,C[C@H](O)C#Cc1ccc2c(c1)O[C@H](CN(C)Cc1ccccn1)[C@@H](C)CN([C@@H](C)CO)S2(=O)=O,-0.095%
8,COc1ccc(S(=O)(=O)Nc2cccc3c2O[C@H](CN(C)C(=O)Nc2cccc4ccccc24)[C@H](C)CN([C@@H](C)CO)C3=O)cc1,-0.983%
9,Cc1c(/C=N\NC(=O)c2cc3ccccc3o2)c2ccccc2n1C,16.6% (active)
10,C[C@H]1CN([C@@H](C)CO)C(=O)Cc2cc(NC(=O)Cc3ccccc3)ccc2O[C@@H]1CN(C)S(=O)(=O)c1ccc(Cl)cc1,-1.34%
11,COCCN(C[C@H]1[C@@H](c2ccccc2)[C@H](CO)N1C(=O)C1CCC1)C(C)=O,0.023%
12,C[C@H](CO)N1C[C@H](C)[C@H](CN(C)S(=O)(=O)c2ccc(Cl)cc2)Oc2ccc(NC(=O)C3CCCCC3)cc2C1=O,-0.051%
13,O=C(c1ccc(F)cc1)N1CC(=O)N2[C@@H](CO)[C@H](c3ccc(C4=CCCC4)cc3)[C@@H]2C1,0.604%
14,COc1cccc(S(=O)(=O)N[C@H]2C=C[C@H](CC(=O)NC3Cc4ccccc4C3)O[C@H]2CO)c1,0.645%
15,COCC#Cc1ccc([C@@H]2[C@@H](CO)N3C(=O)CN(C(=O)Nc4cc(F)ccc4F)C[C@@H]23)cc1,0.227%
16,C[C@@H]1CCCCO[C@@H](CN(C)S(=O)(=O)c2cn(C)cn2)[C@@H](C)CN([C@@H](C)CO)C(=O)c2cc(NC(=O)NC3CCCCC3)ccc2O1,0.153%
17,C[C@@H]1CCCCO[C@@H](CN(C)Cc2ccc(C(=O)Nc3ccccc3N)cc2)[C@H](C)CN([C@H](C)CO)C(=O)c2cc(N(C)C)ccc2O1,2.13%
18,CO[C@@H]1CN(C)C(=O)c2cc(NC(=O)C3CCCC3)ccc2OC[C@@H](C)N(C(=O)Nc2ccc(C(F)(F)F)cc2)C[C@H]1C,0.0025%
19,CCC(=O)Nc1ccc2c(c1)C(=O)N(C)C[C@H](OC)[C@H](C)CN(C(=O)c1ccccc1F)[C@@H](C)CO2,0.375%
20,O=C(Nc1cc(F)ccc1F)N[C@H]1CC[C@H](CCn2cc(C3CCCC3)nn2)O[C@@H]1CO,0.418%
21,CC(C)(C)n1nc2c(c1NC(=O)c1cc3ccccc3o1)CSC2,0%

row,SMILES,activation
1,C[C@@H]1CN([C@H](C)CO)C(=O)c2cc(-c3ccccc3F)cnc2O[C@H]1CN(C)C(=O)CN(C)C,3.17%
2,CCNC(=O)C[C@@H]1C=C[C@@H](NC(=O)C2CCOCC2)[C@@H](CO)O1,0.276%
3,COc1ccc(NC(=O)Nc2ccc3c(c2)[C@H]2C[C@H](CC(=O)NC4CCCC4)O[C@@H](CO)[C@H]2O3)cc1,4.51%
4,C[C@H]1CN([C@@H](C)CO)C(=O)c2ccccc2-c2ccccc2CO[C@H]1CN(C)Cc1ccc(-c2ccccc2)cc1,0.132%
5,CCC(=O)N1CC(=O)N2[C@@H](CO)[C@@H](c3ccc(C#CC4CCCC4)cc3)[C@@H]2C1,-0.0225%
6,C/C=C/c1ccc([C@H]2[C@@H](CO)N(C(=O)CC)[C@H]2CN(C)C(=O)C2CC2)cc1,0.008%
7,C[C@H]1CN([C@@H](C)CO)C(=O)c2cc(-c3ccccc3)cnc2O[C@H]1CN(C)C(=O)C1CCOCC1,-0.251%
8,COc1ccc2c3c(n(C)c2c1)[C@@H](CO)N(C(C)=O)CC31CCN(Cc2ccc(Cl)cc2)CC1,0.225%
9,Cc1ccccc1-c1ccc([C@H]2[C@@H](CO)N3C(=O)CN(C(=O)c4cccnc4)C[C@@H]23)cc1,0.209%
10,COc1cccc(S(=O)(=O)N[C@H]2C=C[C@@H](CC(=O)NCc3ccccc3)O[C@@H]2CO)c1,-0.504%
11,C[C@@H]1CN([C@@H](C)CO)C(=O)CCCn2cc(nn2)CO[C@@H]1CN(C)S(=O)(=O)c1cccc(F)c1,-0.223%
12,O=C(C[C@@H]1C[C@H]2c3cc(NC(=O)NC4CCCC4)ccc3O[C@H]2[C@H](CO)O1)NCc1cc(F)ccc1F,0.0125%
13,CCCC(=O)N1CCC2(CC1)CN[C@H](CO)c1[nH]c3cc(OC)ccc3c12,-0.018%
14,C[C@@H]1CCCCO[C@@H](CN(C)Cc2ccncc2)[C@@H](C)CN([C@H](C)CO)C(=O)c2cc(NS(=O)(=O)c3cccs3)ccc2O1,0.415%
15,COCC(=O)Nc1ccc2c(c1)C(=O)N(C)[C@@H]1CC[C@H](CC(=O)NCC3CC3)O[C@H]1CO2,0.286%
16,O=C(CC1CC1)N1[C@@H](CO)[C@H](c2ccccc2)C12CN(Cc1cccnc1)C2,0.0215%
17,C[C@H](CO)N1C[C@H](C)[C@H](CN(C)Cc2ccncc2)Oc2ccc(NS(=O)(=O)c3cn(C)cn3)cc2C1=O,-0.119%
18,COc1ccc2c(c1)c(C(=O)N/N=C/c1cccs1)c(C)n2C,0.148%
19,C[C@H]1CN([C@@H](C)CO)C(=O)c2cccc(NC(=O)CCCCCC(=O)Nc3ccccc3N)c2O[C@@H]1CN(C)C(=O)NC1CCCCC1,-1.38%
20,C[C@@H]1CN([C@@H](C)CO)C(=O)c2cc(NC(=O)Nc3cccc4ccccc34)ccc2O[C@H]1CN(C)Cc1ccc(Oc2ccccc2)cc1,0.262%
21,CN(C)CC(=O)N[C@@H]1CC[C@H](CC(=O)O)O[C@H]1CO,-0.0755%

row,SMILES,activation
1,C[C@H]1CN([C@@H](C)CO)C(=O)c2cc(C3=CCCC3)cnc2O[C@H]1CN(C)Cc1ccccc1C(=O)O,-0.072%
2,C[C@H](O)C#Cc1ccc2c(c1)O[C@@H](CN(C)Cc1cccnc1)[C@H](C)CN([C@H](C)CO)S2(=O)=O,0.253%
3,O=C(C[C@@H]1C[C@H]2c3cc(NC(=O)Nc4ccccc4F)ccc3O[C@H]2[C@@H](CO)O1)NC1CCCCC1,-0.047%
4,COc1ccc(NC(=O)N(C)C[C@H]2Oc3c(NC(=O)Nc4cccc5ccccc45)cccc3C(=O)N([C@@H](C)CO)C[C@H]2C)cc1,-0.612%
5,COc1cccc(CNC(=O)C[C@@H]2CC[C@H]3[C@@H](COc4ccc(NC(=O)c5cccs5)cc4C(=O)N3C)O2)c1,-0.028%
6,CN1C(=O)c2cc(NC(=O)c3cccc(F)c3)ccc2OC[C@@H]2O[C@@H](CC(=O)NCC3CCCCC3)CC[C@H]21,-0.045% and -0.023%
7,Cc1ccc(S(=O)(=O)N2C[C@H](O)COC[C@@H]3O[C@H](CC(=O)N[C@H]4CCN(Cc5ccccc5)C4)CC[C@H]32)cc1,0.108%
8,C[C@H]1CN([C@@H](C)CO)C(=O)c2cccc(NS(=O)(=O)c3ccc(F)cc3)c2O[C@@H]1CN(C)C,-0.0195%
9,COc1ccc2c3c([nH]c2c1)[C@@H](CO)N(Cc1cc(F)ccc1F)CC31CCN(C(=O)C2CCC2)CC1,0.358%
10,O=C(c1ccccn1)N1CC2(C1)[C@@H](c1ccccc1)[C@@H](CO)N2C(=O)C1CCCCC1,-0.0175%
11,CCCNC(=O)NC[C@H]1[C@H](c2ccc(C3=CCCCC3)cc2)[C@H](CO)N1C(C)=O,-0.0205%
12,O=C(C[C@@H]1CC[C@H]2[C@@H](COC[C@@H](O)CN2CC2CC2)O1)NCc1ccc(Cl)cc1,0.122%
13,Cc1ccc(S(=O)(=O)N(C)C[C@@H]2Oc3c(NC(=O)Nc4c(C)noc4C)cccc3C(=O)N([C@@H](C)CO)C[C@@H]2C)cc1,-0.145%
14,N#C[C@@H]1[C@H](c2ccccc2-c2ccccc2F)[C@@H](CO)N1C(=O)C1CCOCC1,0.163%
15,Cc1ccccc1S(=O)(=O)N1C[C@H](O)COC[C@H]2O[C@H](CC(=O)N3CCCCC3)CC[C@@H]21,0.037%
16,C[C@H]1CCCCO[C@H](CN(C)C(=O)Nc2ccc(F)cc2)[C@@H](C)CN([C@@H](C)CO)C(=O)c2cc(NC(=O)CCC(F)(F)F)ccc2O1,-0.105%
17,C[C@H]1CN([C@@H](C)CO)C(=O)CCCn2cc(nn2)CO[C@H]1CN(C)C(=O)Nc1ccc(F)cc1,-0.396%
18,CN(C)CCCNC(=O)C[C@@H]1C=C[C@H](NC(=O)c2ccccc2F)[C@H](CO)O1,-0.107%
19,N#CC1(Nc2ccc(-c3ccc(Cl)cc3)cc2)CCCC1,-0.0155%
20,COc1cccc(-c2ccc([C@@H]3[C@H]4CN(C(=O)c5cccnc5)CC(=O)N4[C@H]3CO)cc2)c1,0.076%
21,COc1cccc(-c2cnc3c(c2)C(=O)N([C@H](C)CO)C[C@H](C)[C@H](CN(C)Cc2ccncc2)O3)c1,0.983%
